Test results from ChEMBL document CHEMBL2069269, “Anti-inflammatory Effect of a Cell-Penetrating Peptide Targeting the Nrf2/Keap1 Interaction” (2012).
One block for each compound: values may come before it. The source made the active and inactive calls. No cut-off for these calls is given here. Where a SMILES comes first, the peptide text is derived from it.

Experiments:
[1] = molecular target: Kelch-like ECH-associated protein 1 (Homo sapiens) (UniProt Q14145); experiment: Inhibition of Keap1 interaction with Nrf2 in human THP1 cells assessed as increase in HO-1 mRNA expression at 100 uM from 3 to 6 hrs by qRT-PCR analysis; format: cell-based; settings: THP-1
Summary of the method: (§1)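 Human THP-1 monocytes were incubated with peptide over a time course. HO-1 mRNA was measured by qRT-PCR and normalised to GAPDH mRNA. Data are means ± SEM, n = 3. A dose series of 7.5, 18.75, 37.5 and 75 μM was also tested by the same read-out.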

[2] = molecular target: Kelch-like ECH-associated protein 1 (Homo sapiens) (UniProt Q14145); experiment: Inhibition of Keap1 interaction with Nrf2 in human THP1 cells assessed as increase in Nrf2 protein expression at 100 uM after 3 hrs by Western blot analysis; format: cell-based; settings: THP-1
Summary of the method: (§2)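 THP-1 cells were incubated with peptide over a time course, alongside a peptide scrambled in the Keap1-binding 14mer region. Nrf2 protein was detected in cell lysates by Western blot.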

THP-1 [3] = experiment: Upregulation of Nrf2 mRNA expression in human THP1 cells at 100 uM by qRT-PCR analysis; format: functional, cell-based
[4] = molecular target: Kelch-like ECH-associated protein 1 (Homo sapiens) (UniProt Q14145); experiment: Inhibition of Keap1 interaction with Nrf2 in human THP1 cells assessed as increase in HO-1 protein expression at 37.5 uM by Western blot analysis; format: cell-based; settings: THP-1
[5] = molecular target: Kelch-like ECH-associated protein 1 (Homo sapiens) (UniProt Q14145); experiment: Inhibition of Keap1 interaction with Nrf2 in human THP1 cells assessed as increase in HO-1 protein expression by Western blot analysis; format: cell-based; settings: THP-1
Summary of the method: (§3)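 THP-1 monocytes were treated with peptide or the scrambled-sequence control peptide over a time course. HO-1 protein was assessed by Western blot. The blot shown is representative of n = 3 experiments.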

[6] = molecular target: Kelch-like ECH-associated protein 1 (Homo sapiens) (UniProt Q14145); experiment: Inhibition of Keap1 interaction with Nrf2 in human THP1 cells assessed as increase in HO-1 protein expression at 100 uM at 12 hrs by Western blot analysis; format: cell-based; settings: THP-1; summary of the method: as §3
[7] = molecular target: Kelch-like ECH-associated protein 1 (Homo sapiens) (UniProt Q14145); experiment: Inhibition of Keap1 interaction with Nrf2 in human THP1 cells assessed as increase in HO-1 mRNA expression at 75 uM at 6 hrs by qRT-PCR analysis relative to control; format: cell-based; settings: THP-1; summary of the method: as §1
THP-1 [8] = experiment: Antiinflammatory activity in human THP1 cells assessed as inhibition of LPS-induced TNFalpha mRNA expression at 100 uM incubated for 4 hrs prior to LPS-stimulation measured after 3 hrs by qRT-PCR analysis
[9] = molecular target: Kelch-like ECH-associated protein 1 (Homo sapiens) (UniProt Q14145); experiment: Inhibition of Keap1 interaction with Nrf2 in human THP1 cells assessed as increase in HO-1 mRNA expression at 100 uM from 2 to 8 hrs by qRT-PCR analysis; format: cell-based; settings: THP-1; summary of the method: as §1
[10] = molecular target: Kelch-like ECH-associated protein 1 (Homo sapiens) (UniProt Q14145); experiment: Inhibition of Keap1 interaction with Nrf2 in human THP1 cells assessed as increase in HO-1 protein expression at 100 uM at 9 to 16 hrs by Western blot analysis; format: cell-based; settings: THP-1; summary of the method: as §3
[11] = molecular target: Kelch-like ECH-associated protein 1 (Homo sapiens) (UniProt Q14145); experiment: Inhibition of Keap1 interaction with Nrf2 in human THP1 cells assessed as increase in Nrf2 protein expression at 100 uM from 1 to 6 hrs by Western blot analysis; format: cell-based; settings: THP-1; summary of the method: as §2

Sequence of Kelch-like ECH-associated protein 1 (Homo sapiens) (Q14145 whole entry): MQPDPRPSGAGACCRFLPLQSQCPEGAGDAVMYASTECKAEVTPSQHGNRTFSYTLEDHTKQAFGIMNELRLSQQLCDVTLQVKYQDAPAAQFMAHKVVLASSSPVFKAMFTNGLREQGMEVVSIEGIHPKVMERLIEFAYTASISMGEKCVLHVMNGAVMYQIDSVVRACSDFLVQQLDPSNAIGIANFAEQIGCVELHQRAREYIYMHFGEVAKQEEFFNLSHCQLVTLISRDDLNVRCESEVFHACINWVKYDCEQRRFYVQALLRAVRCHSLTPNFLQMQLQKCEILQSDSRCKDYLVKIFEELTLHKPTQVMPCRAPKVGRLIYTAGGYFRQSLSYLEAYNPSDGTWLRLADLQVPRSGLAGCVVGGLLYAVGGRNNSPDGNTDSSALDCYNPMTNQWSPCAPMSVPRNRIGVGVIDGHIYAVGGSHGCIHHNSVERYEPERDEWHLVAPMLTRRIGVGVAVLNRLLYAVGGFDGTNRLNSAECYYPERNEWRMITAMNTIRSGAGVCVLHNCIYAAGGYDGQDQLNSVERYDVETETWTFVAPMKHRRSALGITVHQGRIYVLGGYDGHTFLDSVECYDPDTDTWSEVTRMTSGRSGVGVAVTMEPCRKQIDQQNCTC

- inhibition [1]: Active
SMILES: CC(C)C[C@H](NC(=O)[C@H](CCCNC(=N)N)NC(=O)[C@H](CCCNC(=N)N)NC(=O)[C@H](CCCNC(=N)N)NC(=O)[C@H](CCC(N)=O)NC(=O)[C@H](CCCNC(=N)N)NC(=O)[C@H](CCCNC(=N)N)NC(=O)[C@H](CCCCN)NC(=O)[C@H](CCCCN)NC(=O)[C@H](CCCNC(=N)N)NC(=O)CNC(=O)[C@@H](N)Cc1ccc(O)cc1)C(=O)N[C@@H](CC(=O)O)C(=O)N[C@@H](CCC(=O)O)C(=O)N[C@@H](CCC(=O)O)C(=O)N[C@H](C(=O)NCC(=O)N[C@@H](CCC(=O)O)C(=O)N[C@@H](Cc1ccccc1)C(=O)N[C@@H](CC(C)C)C(=O)N1CCC[C@H]1C(=O)O)[C@@H](C)O

- inhibition [2]: Active
- inhibition [4]: Active
- inhibition [5]: Dose-dependent effect
- inhibition [6]: Active
- fold change (FC) [7]: 24
- inhibition [1]: inactive
SMILES: CC[C@H](C)[C@H](NC(=O)[C@@H]1CCCN1C(=O)[C@H](CC(C)C)NC(=O)[C@H](Cc1ccccc1)NC(=O)[C@H](CCC(=O)O)NC(=O)CNC(=O)[C@@H](NC(=O)[C@H](CCC(=O)O)NC(=O)[C@H](CCC(=O)O)NC(=O)[C@H](CC(=O)O)NC(=O)[C@H](CC(C)C)NC(=O)[C@H](CCC(N)=O)NC(=O)[C@H](CC(C)C)NC(=O)[C@H](CCCNC(=N)N)NC(=O)[C@H](CCCNC(=N)N)NC(=O)[C@H](CCCNC(=N)N)NC(=O)[C@H](CCC(N)=O)NC(=O)[C@H](CCCNC(=N)N)NC(=O)[C@H](CCCNC(=N)N)NC(=O)[C@H](CCCCN)NC(=O)[C@H](CCCCN)NC(=O)[C@H](CCCNC(=N)N)NC(=O)CNC(=O)[C@@H](N)Cc1ccc(O)cc1)[C@@H](C)O)C(=O)N[C@@H](CCC(N)=O)C(=O)O
- Activity (THP-1 [3]): inactive
- inhibition at 100 µM (THP-1 [8]): 61%

- inhibition [1]: inactive
SMILES: CC(C)C[C@H](NC(=O)[C@H](Cc1ccccc1)NC(=O)[C@H](CCC(=O)O)NC(=O)CNC(=O)[C@@H](NC(=O)[C@H](CCC(=O)O)NC(=O)[C@H](CCC(=O)O)NC(=O)[C@H](CC(=O)O)NC(=O)[C@H](CC(C)C)NC(=O)[C@H](CCC(N)=O)NC(=O)[C@H](CC(C)C)NC(=O)[C@H](CCC(N)=O)NC(=O)[C@H](C)NC(=O)[C@H](Cc1ccccc1)NC(=O)[C@H](Cc1ccccc1)NC(=O)[C@H](C)NC(=O)[C@H](CCCNC(=N)N)NC(=O)[C@H](CCCNC(=N)N)NC(=O)[C@H](CCCNC(=N)N)NC(=O)[C@H](CCC(N)=O)NC(=O)[C@H](CCCNC(=N)N)NC(=O)[C@H](CCCNC(=N)N)NC(=O)[C@H](CCCCN)NC(=O)[C@H](CCCCN)NC(=O)[C@H](CCCNC(=N)N)NC(=O)CNC(=O)[C@@H](N)Cc1ccc(O)cc1)[C@@H](C)O)C(=O)O (H-YGRKKRRQRRRAFFAQLQLDEETGEFL-OH)

- inhibition [9]: inactive
SMILES: CC[C@H](C)[C@H](NC(=O)[C@@H]1CCCN1C(=O)[C@H](CC(C)C)NC(=O)[C@H](Cc1ccccc1)NC(=O)[C@H](CCC(=O)O)NC(=O)CNC(=O)[C@@H](NC(=O)[C@H](CCC(=O)O)NC(=O)[C@H](CCC(=O)O)NC(=O)[C@H](CC(=O)O)NC(=O)[C@H](CC(C)C)NC(=O)[C@H](CCC(N)=O)NC(=O)[C@@H](N)CC(C)C)[C@@H](C)O)C(=O)N[C@@H](CCC(N)=O)C(=O)O

- inhibition [10]: inactive
- inhibition [11]: inactive
- inhibition [9]: inactive
SMILES: CC[C@H](C)[C@H](NC(=O)[C@H](CC(=O)O)NC(=O)[C@@H](NC(=O)CNC(=O)[C@H](Cc1ccccc1)NC(=O)[C@H](CCC(=O)O)NC(=O)[C@H](CCCNC(=N)N)NC(=O)[C@H](CCCNC(=N)N)NC(=O)[C@H](CCCNC(=N)N)NC(=O)[C@H](CCC(N)=O)NC(=O)[C@H](CCCNC(=N)N)NC(=O)[C@H](CCCNC(=N)N)NC(=O)[C@H](CCCCN)NC(=O)[C@H](CCCCN)NC(=O)[C@H](CCCNC(=N)N)NC(=O)CNC(=O)[C@@H](N)Cc1ccc(O)cc1)[C@@H](C)O)C(=O)N[C@@H](CCC(N)=O)C(=O)N[C@@H](CC(C)C)C(=O)N[C@H](C(=O)N[C@@H](CCC(=O)O)C(=O)N1CCC[C@H]1C(=O)N[C@@H](CCC(N)=O)C(=O)N[C@@H](CC(C)C)C(=O)N[C@@H](CCC(=O)O)C(=O)O)[C@@H](C)CC (H-YGRKKRRQRRREFGTDIQLIEPQLE-OH)
